# Measured values taken from ChEMBL document CHEMBL1144275, “Studies on the structure-activity relationship of 2',6'-dimethyl-l-tyrosine (Dmt) derivatives: bioactivity profile of H-Dmt-NH-CH(3)” (Bioorg Med Chem Lett, 2005).
# Non-standard residues stand in square brackets, D forms with d. Residues, ends and D or L forms follow the SMILES beside them. Dmt = Cc1cc(O)cc(C)c1C[C@H](N)C(=O)O; Tic = O=C(O)[C@@H]1Cc2ccccc2CN1
# Columns and labels:
# Rattus norvegicus = species on record: Rattus norvegicus; assay: Ratio of binding affinities for opioid receptors delta 1 and mu 1
# Method in brief: (§1)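 Ki values given as the mean ± SE of four to seven experiments; selectivity expressed as Kiδ/Kiμ.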
# [1] = Binding affinity for rat brain opioid receptor mu 1; method in brief: as §1
# [2] = Binding affinity for rat brain opioid receptor delta 1; method in brief: as §1
# Mus musculus [3] = assay: Analgesia was determined by hotplate (HP) test relative to morphine in mice after antinociception of intracerebroventricularly (icv) administration;Range-0.64?0.85; assay type: functional
# Mus musculus [4] = species on record: Mus musculus; assay: Percent antagonism was evaluated relative to morphine in mice using naloxone; assay type: functional
# Mus musculus [5] = assay: Analgesia was determined by tail-flick (TF) test relative to morphine in mice after antinociception of intracerebroventricularly (icv) administration;Range 1.3-1.7; assay type: functional
# Mus musculus [6] = species on record: Mus musculus; assay: Minimum effective dose showing antinociception activity in mice; assay type: functional
# Method in brief: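 Minimum effective dose (nmol) for antinociception in mice after intracerebroventricular administration, measured by tail-flick and hot-plate tests.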
# Mus musculus [7] = assay: Analgesia was determined by tail-flick (TF) test relative to morphine in mice after antinociception of intracerebroventricularly (icv) administration;Range 0.48-0.55; assay type: functional
# Mus musculus [8] = assay: Analgesia was determined by hotplate (HP) test relative to morphine in mice after antinociception of intracerebroventricularly (icv) administration; assay type: functional
SMILES,Ratio (Rattus norvegicus),Ki [1],Ki [2],Activity (Mus musculus [3]),Antagonism (Mus musculus [4]),Activity (Mus musculus [5]),MED (Mus musculus [6]),Activity (Mus musculus [7]),Activity (Mus musculus [8])
Cc1cc(O)cc(C)c1C[C@H](N)C(=O)N1Cc2ccccc2C[C@H]1C(=O)O (H-[Dmt]-[Tic]-OH),6.6e-07,3.22 µM,–,–,–,–,–,–,–
Cc1cc(O)cc(C)c1C[C@H](N)C(=O)NCCC(=O)O,1,0.329 µM,0.328 µM,–,–,–,–,–,–
Cc1cc(O)cc(C)c1C[C@H](N)C(=O)NC1CCCCC1,1.71,0.115 µM,0.197 µM,–,–,–,–,–,–
CNC(=O)[C@@H](N)Cc1c(C)cc(O)cc1C,61.7,0.00745 µM,0.46 µM,0.85%,73%,1.7%,30 nM,–,–
Cc1cc(O)cc(C)c1C[C@H](N)C(=O)NC(C)C,22,0.0224 µM,0.492 µM,–,–,–,–,–,–
Cc1cc(O)cc(C)c1C[C@H](N)C(=O)NC1C2CC3CC(C2)CC1C3 (some centres undefined),0.23,0.746 µM,0.175 µM,–,–,–,–,–,–
Cc1cc(O)cc(C)c1C[C@H](N)C(=O)NC12CC3CC(CC(C3)C1)C2,0.27,0.767 µM,0.208 µM,–,–,–,–,–,–
Cc1cc(O)cc(C)c1C[C@H](N)C(=O)Nc1ccccc1,0.069,1.73 µM,0.12 µM,–,–,–,–,–,–
Cc1cc(O)cc(C)c1C[C@H](N)C(N)=O,13,–,1.47 µM,–,100%,–,200 nM,0.55%,0.26%
CONC(=O)[C@@H](N)Cc1c(C)cc(O)cc1C,26.3,0.174 µM,4.58 µM,–,–,–,–,–,–
Cc1cc(O)cc(C)c1C[C@H](N)C(=O)O,1.55,–,46.5 µM,–,–,–,–,–,–
Cc1cc(O)cc(C)c1C[C@H](N)C(=O)Nc1cccc2ccccc12,0.054,0.966 µM,0.0528 µM,–,–,–,–,–,–
Cc1cc(O)cc(C)c1C[C@H](N)C(=O)NCCO,28.1,0.0162 µM,0.455 µM,–,–,–,–,–,–
Cc1cc(O)cc(C)c1C[C@H](N)C(=O)NCC(=O)O,0.43,2.7 µM,1.15 µM,–,–,–,–,–,–
CCNC(=O)[C@@H](N)Cc1c(C)cc(O)cc1C,41.6,0.0156 µM,0.649 µM,–,–,–,–,–,–
Cc1cc(O)cc(C)c1C[C@H](N)C(=O)NCN,13.4,0.18 µM,2.41 µM,–,–,–,–,–,–
Cc1cc(O)cc(C)c1C[C@H](N)C(=O)NO,5.58,–,9.49 µM,–,–,–,–,–,–
Cc1cc(O)cc(C)c1C[C@H](N)C(=O)NCCN,338,0.0108 µM,3.65 µM,–,–,–,–,–,–
CCCNC(=O)[C@@H](N)Cc1c(C)cc(O)cc1C,9.82,0.0169 µM,0.166 µM,–,–,–,–,–,–
Cc1cc(O)cc(C)c1C[C@H](N)C(=O)NC(C)(C)C,14.8,0.036 µM,0.531 µM,–,–,–,–,–,–
